The target in experiment [1] is Procathepsin L (Homo sapiens) (UniProt P07711). Description: Inhibition of human cathepsin L using Z-Phe-ArgpNA as substrate assessed as residual activity at 50 uM by spectrophotometric analysis relative to control. A digest of the protocol:
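Residual human cathepsin L activity is determined in duplicate with the inhibitor at a single concentration (50). Activity is expressed relative to an uninhibited control.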

Experiment [2] is filed under the species Bos taurus. The experiment can be described thus: Inhibition of bovine chymotrypsin assessed as residual activity at 5 uM relative to control. Summed up: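 Residual chymotrypsin activity is measured with the inhibitor present at a single concentration (5). Assays are run in duplicate, and activity is expressed relative to an uninhibited control.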
Experiment [3] is filed under the species Bos taurus. Description: Inhibition of bovine trypsin Suc-Ala-Ala-Pro-Arg-para-nitroanilide as substrate assessed as residual activity at 10 uM after 10 mins relative to control. A digest of the protocol:
(§1)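 Residual enzyme activity is determined in duplicate experiments in the presence of the inhibitor at a single concentration (10). Activity is expressed relative to an uninhibited control.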

Experiment [4] concerns the target Acetylcholinesterase (Electrophorus electricus) (UniProt O42275). Description: Inhibition of electric eel AChE assessed as residual activity at 10 uM relative to control. Summed up: as §1
Experiment [5] concerns the target T1, Neutrophil elastase (Homo sapiens, UniProt P08246).
T1 sequence (P08246 whole entry): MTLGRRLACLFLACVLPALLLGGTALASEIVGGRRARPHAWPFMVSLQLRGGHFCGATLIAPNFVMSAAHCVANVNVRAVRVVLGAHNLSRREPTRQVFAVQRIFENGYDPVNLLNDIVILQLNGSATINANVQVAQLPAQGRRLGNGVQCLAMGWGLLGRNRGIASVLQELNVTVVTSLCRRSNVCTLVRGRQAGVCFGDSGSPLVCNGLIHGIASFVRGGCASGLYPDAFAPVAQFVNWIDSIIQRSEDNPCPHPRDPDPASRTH
The experiment can be described thus: Inhibition of human leukocyte elastase.

Experiment [6] deals with T2, Prothrombin (Homo sapiens, UniProt P00734). Description: Inhibition of human thrombin using H-D-Phe-L-Pip-Arg-para-nitroanilide as substrate after 5 mins.
Experiment [7] can be described thus: Inhibition of porcine cholesterol esterase using para-nitrophenyl butyrate as substrate preincubated for 5 mins by spectrophotometric analysis. Also on record: species or system Sus scrofa. A digest of the protocol: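 CEase assay on the porcine enzyme with para-nitrophenyl butyrate in 100 mM sodium phosphate and 100 mM NaCl, at 25 °C, read at 405 nm. Final: 6 mM sodium taurocholate, 3% acetonitrile, 3% DMSO, 10 ng/mL CEase. 5 min preincubation before enzyme start. Duplicates at five inhibitor concentrations; IC50 fitted by non-linear regression to v = v0/(1+[I]/IC50).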

The target in experiment [8] is T2, Prothrombin. Description: Inhibition of human thrombin using H-D-Phe-L-Pip-Arg-para-nitroanilide as substrate assessed as residual activity at 10 uM after 5 mins relative to control. Summed up: as §1
Experiment [9] can be described thus: Inhibition of bovine trypsin Suc-Ala-Ala-Pro-Arg-para-nitroanilide as substrate after 10 mins. Also on record: species or system Bos taurus.
The target of experiment [10] is T3, Neutrophil elastase (Homo sapiens) (UniProt P08246).
T3 sequence (whole entry): T1 sequence (P08246 whole entry)
Description: Inhibition of human leukocyte elastase assessed as residual activity at 10 uM relative to control. Summed up:
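Residual enzyme activity measured in duplicate at one inhibitor concentration; more than 90% residual activity scored as no inhibition.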

Experiment [11] deals with Acetylcholinesterase (Electrophorus electricus, UniProt O42275). Description: Inhibition of electric eel AChE.
Sequence of Acetylcholinesterase (O42275 whole entry): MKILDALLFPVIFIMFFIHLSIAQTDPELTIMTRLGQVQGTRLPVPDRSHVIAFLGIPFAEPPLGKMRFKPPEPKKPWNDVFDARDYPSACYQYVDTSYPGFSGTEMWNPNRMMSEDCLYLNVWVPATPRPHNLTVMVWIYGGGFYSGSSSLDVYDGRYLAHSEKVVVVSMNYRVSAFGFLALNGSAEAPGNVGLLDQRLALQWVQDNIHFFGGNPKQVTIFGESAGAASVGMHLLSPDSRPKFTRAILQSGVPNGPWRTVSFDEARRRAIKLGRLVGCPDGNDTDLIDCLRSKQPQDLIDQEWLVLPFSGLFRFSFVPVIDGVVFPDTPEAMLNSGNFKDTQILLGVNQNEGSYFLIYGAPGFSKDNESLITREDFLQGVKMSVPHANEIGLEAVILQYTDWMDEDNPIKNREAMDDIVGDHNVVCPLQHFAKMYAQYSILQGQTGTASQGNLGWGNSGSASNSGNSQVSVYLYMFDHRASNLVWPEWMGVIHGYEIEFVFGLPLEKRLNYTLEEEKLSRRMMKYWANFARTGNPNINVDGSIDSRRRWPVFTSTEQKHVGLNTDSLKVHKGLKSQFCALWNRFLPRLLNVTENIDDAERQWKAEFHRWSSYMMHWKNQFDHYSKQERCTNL
The nature of experiment [12]: Uncompetitive inhibition of porcine cholesterol esterase using para-nitrophenyl butyrate as substrate by Lineweaver-Burk plot analysis. Also on record: species or system Sus scrofa.
Experiment [13] can be described thus: Competitive inhibition of porcine cholesterol esterase using para-nitrophenyl butyrate as substrate by Lineweaver-Burk plot analysis. Further details: species or system Sus scrofa.
A short description of experiment [14]: Inhibition of bovine chymotrypsin. Further details: species or system Bos taurus.
The species entered for experiment [15] is Sus scrofa. The experiment can be described thus: Inhibition of porcine cholesterol esterase using para-nitrophenyl butyrate as substrate assessed as residual activity at 25 uM preincubated for 5 mins by spectrophotometric analysis relative to control. A digest of the protocol:
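Porcine CEase read spectrophotometrically at 405 nm, 25 °C, with para-nitrophenyl butyrate. Buffer: 100 mM sodium phosphate, 100 mM NaCl. Final concentrations: 6 mM sodium taurocholate, 3% acetonitrile, 3% DMSO, 10 ng/mL enzyme. Inhibitor and substrate mixed and held 5 min, then enzyme added to start. Residual activity taken from duplicates at one inhibitor concentration.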

What is called IC50 is the concentration that inhibits the measured activity by half. Higher therefore signals weaker potency. For orientation: Ki means a measure of affinity in units of concentration, obtained from inhibition or displacement.

Sequence of Acetylcholinesterase (Electrophorus electricus) (O42275 24-633 limits assumed): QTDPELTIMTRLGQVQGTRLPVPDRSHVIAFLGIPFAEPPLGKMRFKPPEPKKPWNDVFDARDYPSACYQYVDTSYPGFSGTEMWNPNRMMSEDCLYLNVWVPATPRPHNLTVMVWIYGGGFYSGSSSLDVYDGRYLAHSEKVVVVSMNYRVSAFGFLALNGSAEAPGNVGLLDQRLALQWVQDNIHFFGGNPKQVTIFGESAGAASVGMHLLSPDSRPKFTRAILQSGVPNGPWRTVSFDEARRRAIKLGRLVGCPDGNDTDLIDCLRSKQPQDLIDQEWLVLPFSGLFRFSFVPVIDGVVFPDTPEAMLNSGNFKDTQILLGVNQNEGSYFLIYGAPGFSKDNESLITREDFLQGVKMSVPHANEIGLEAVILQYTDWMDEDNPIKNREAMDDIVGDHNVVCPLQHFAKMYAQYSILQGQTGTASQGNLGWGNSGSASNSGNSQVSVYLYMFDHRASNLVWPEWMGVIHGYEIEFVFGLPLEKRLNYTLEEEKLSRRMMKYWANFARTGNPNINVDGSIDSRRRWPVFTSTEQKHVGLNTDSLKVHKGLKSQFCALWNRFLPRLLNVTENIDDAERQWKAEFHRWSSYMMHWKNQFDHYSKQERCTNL
Sequence of Procathepsin L (Homo sapiens) (P07711 114-333 limits assumed): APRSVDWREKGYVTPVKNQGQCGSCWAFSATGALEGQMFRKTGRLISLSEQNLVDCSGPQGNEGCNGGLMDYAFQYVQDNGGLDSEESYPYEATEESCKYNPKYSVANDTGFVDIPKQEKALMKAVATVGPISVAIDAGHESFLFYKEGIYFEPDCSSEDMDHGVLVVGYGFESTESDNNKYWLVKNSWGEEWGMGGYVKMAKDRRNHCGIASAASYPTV

For `O=[N+]([O-])c1ccc2nc(-c3ccc(O)cc3)cc(-c3ccccc3)c2c1`, the Activity in [1], in [2], in experiment [3] and in [4] was > 90% throughout. For the same compound, the IC50 in [5] was 2.91 µM; in [6], ≥ 30 µM; in experiment [7] it was ≥ 20 µM.

For the compound `Clc1ccc2nc(-c3cccc(Br)c3)cc(-c3ccccc3)c2c1`, the Activity in [1], in experiment [2], in experiment [8] and in [4] was > 90% throughout. For the same compound, the IC50 in [5] is ≥ 28 µM; in experiment [9], ≥ 51 µM; in experiment [7], ≥ 20 µM.

Take `Cc1ccc(-c2cc(-c3ccccc3)c3cc(Cl)ccc3n2)cc1`: the Activity in experiment [1], in experiment [2], in [8] and in [4] was > 90% in each case. For the same compound, the IC50 in experiment [5] is ≥ 28 µM; in [9], ≥ 51 µM; in experiment [7], ≥ 20 µM.

As for `O=[N+]([O-])c1ccc2nc(-c3ccccc3)cc(-c3ccccc3)c2c1`, the Activity in [1], in experiment [10], in experiment [2] and in [8] was > 90% throughout. Also, the IC50 in experiment [9] is ≥ 51 µM; in experiment [11], ≥ 37 µM; in [7] it was ≥ 20 µM.

Consider `Clc1ccc2nc(-c3ccccc3)cc(-c3ccccc3)c2c1`, for which the Activity in experiment [1], in experiment [2], in experiment [3], in experiment [8] and in experiment [4] was > 90% in each case. For the same compound, the IC50 in [5] was ≥ 28 µM; in [7] it was ≥ 20 µM.

On to `Oc1ccc(-c2cc(-c3ccccc3)c3cc(Cl)ccc3n2)cc1`, for which the Activity in experiment [1], in [10], in experiment [2] and in experiment [4] was > 90% in each case. Further, the IC50 was ≥ 51 µM in experiment [9], ≥ 30 µM in experiment [6] and ≥ 20 µM in experiment [7].

In the case of `O=[N+]([O-])c1ccc2nc(-c3cccc(Br)c3)cc(-c3ccccc3)c2c1`, the Activity in experiment [1], in experiment [2], in experiment [3], in [8] and in experiment [4] was > 90% each time. For the same compound, the IC50 is ≥ 28 µM in experiment [5] and ≥ 20 µM in experiment [7].

Regarding `O=[N+]([O-])c1ccc2nc(-c3c[nH]c4ccccc34)cc(-c3ccccc3)c2c1`, the Ki came to 7 µM in [12] and 660 nM in experiment [13]. In addition, the Activity in [1] and in experiment [3] was > 90% each time. Also, the IC50 is ≥ 30 µM in [14]; 0.63 µM in experiment [5]; ≥ 30 µM in [6]; 22.9 µM in experiment [11]; 1.98 µM in experiment [7].

For the compound `COc1ccc(-c2cc(-c3ccccc3)c3cc([N+](=O)[O-])ccc3n2)cc1`, the Activity in experiment [1], in [10], in experiment [2], in experiment [3] and in [15] was > 90% each time. For the same compound, the IC50 in experiment [6] was ≥ 30 µM; in experiment [11], ≥ 37 µM; in [7], ≥ 20 µM.

On to `Cc1ccc(-c2cc(-c3ccccc3)c3cc([N+](=O)[O-])ccc3n2)cc1`, for which the Activity in experiment [1], in [2], in experiment [3] and in experiment [4] was > 90% each time. For the same compound, the IC50 was ≥ 28 µM in experiment [5], ≥ 30 µM in [6] and ≥ 20 µM in experiment [7].

`Clc1ccc2nc(-c3c[nH]c4ccccc34)cc(-c3ccccc3)c2c1`: the Activity in experiment [1], in experiment [2] and in [3] was > 90% throughout. Also, the IC50 in experiment [5] was 4.22 µM; in [6], ≥ 30 µM; in [11], ≥ 37 µM; in experiment [7], 1.33 µM.

As to `COc1ccc(-c2cc(-c3ccccc3)c3cc(Cl)ccc3n2)cc1`, the Activity in experiment [1], in [2], in experiment [3] and in [4] was > 90% throughout. For the same compound, the IC50 is ≥ 28 µM in [5], ≥ 30 µM in experiment [6] and ≥ 20 µM in experiment [7].

Values taken from ChEMBL document CHEMBL3124879, “Synthesis and evaluation of 2-(1H-indol-3-yl)-4-phenylquinolines as inhibitors of cholesterol esterase” (Bioorg Med Chem Lett, 2014).
